One molecule from ChEMBL document CHEMBL1122622, “Carbocyclic analogues of xylofuranosylpurine nucleosides. Synthesis and antitumor activity” (J Med Chem, 1984) can be followed below.

This test concerns Mus musculus. The experiment in a line: Compound was tested for antileukemic activity in P388 leukemia mice when administered a dose of 100 mg/kg/day; IA means inactive. The format is functional, organism-based. Put shortly: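 BDF1 male mice, eight per group, implanted ip with 10⁶ P388 leukemia cells. Drug given ip in 0.5 mL saline. Schedules varied between groups; the 100 mg/kg/day regimen was dosed qd 1-9.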

Active and inactive are the calls of the source. The calls are words filed in the database; no cut-off is given here.

On to `Nc1ncnc2c1ncn2[C@@H]1C[C@H](CO)[C@@H](O)[C@H]1O`, for which the result was inactive.
